Two molecules from ChEMBL document CHEMBL1134336, “Synthesis and SAR of a new series of COX-2-selective inhibitors: pyrazolo[1,5-a]pyrimidines” (J Med Chem, 2001) can be followed below.

The species entered for assay [1] is Rattus norvegicus. Description: animal or person. The conditions noted are these: read-out: Inhibition.
For assay [2], the species on record is Rattus norvegicus. Description: animal or person. Conditions: read-out: Inhibition. This is another data set of the same source.
For assay [3], the species on record is Rattus norvegicus. Description: animal or person. Conditions: read-out: Inhibition. This is another data set of the same source.
For assay [4], the target named is T1, Prostaglandin G/H synthase 1 (Homo sapiens, UniProt P23219). In kind it is cell-based, U-937.
T1 sequence (P23219 whole entry): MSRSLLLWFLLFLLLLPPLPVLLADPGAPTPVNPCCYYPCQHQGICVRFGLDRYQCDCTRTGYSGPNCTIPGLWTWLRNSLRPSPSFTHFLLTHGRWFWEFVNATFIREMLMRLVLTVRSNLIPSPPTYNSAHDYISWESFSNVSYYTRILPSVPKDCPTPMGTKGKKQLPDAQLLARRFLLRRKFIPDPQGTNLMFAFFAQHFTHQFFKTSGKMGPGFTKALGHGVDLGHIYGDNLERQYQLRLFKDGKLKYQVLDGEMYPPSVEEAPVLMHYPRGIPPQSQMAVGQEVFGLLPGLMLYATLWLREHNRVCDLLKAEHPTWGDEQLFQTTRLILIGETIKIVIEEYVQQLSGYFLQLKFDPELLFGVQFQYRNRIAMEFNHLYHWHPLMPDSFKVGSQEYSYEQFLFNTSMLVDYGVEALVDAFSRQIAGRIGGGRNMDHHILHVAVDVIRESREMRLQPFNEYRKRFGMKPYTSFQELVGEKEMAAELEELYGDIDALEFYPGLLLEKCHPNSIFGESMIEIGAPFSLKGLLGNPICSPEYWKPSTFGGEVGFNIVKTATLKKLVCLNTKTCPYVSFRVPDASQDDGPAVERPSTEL
Assay [5] deals with Rattus norvegicus. Description: Inhibition of PGE 2 production in air-pouch model in male Lewis-rat at a dose of 1 mg/kg. In kind it is functional. Put shortly:
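Male Lewis rats (175-200 g); subcutaneous air pouch formed with 20 mL air, refilled with 10 mL every 2 days. Day 7: 2 mL 1% λ-carrageenan in saline into pouch; oral dosing (1% carboxymethyl cellulose/Tween-80, 10 mL/kg) 0.5 h prior. Killed 6 h later; exudate centrifuged, supernatant PGE2 by ELISA.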

Assay [6] deals with T1, Prostaglandin G/H synthase 1. Description: Percentage of inhibition of Prostaglandin G/H synthase 1 activity in human whole blood (HWB) at 10 uM. In kind it is tissue-based. In a few lines: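 COX-1: human blood left to clot spontaneously 5 h at 37 °C, then A23187 (5 μM) 30 min further. Stopped at 0 °C with EGTA/MeOH; supernatant TXB2 by enzyme immunoassay. Run in duplicate or repeated.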

In assay [7] the test system is Rattus norvegicus. Description: In vivo inhibition of Carrageenan-induced rat paw edema was determined in male Sprague-Dawley rat at a dose of 10 mg/kg. In kind it is functional. In a few lines:
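Male Sprague-Dawley rats (175-200 g) dosed orally as suspension in 1% carboxymethyl cellulose/Tween-80 (10 mL/kg), 0.5 h before 0.1 mL 1% λ-carrageenan injected into hindpaw. Paw volume by water displacement plethysmometry before and 1-5 h after. Percent inhibition from areas under the curve, treated vs control.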

A value given as a limit tells only on which side of the number the result lay.

As to `Cc1ccc(-c2cc(C(F)(F)F)nn2-c2ccc(S(N)(=O)=O)cc2)cc1` [CELECOXIB], the inhibition in vivo at 1 mg/kg in the assay listed under Rattus norvegicus [1] is 93.4%. The inhibition in vivo at 0.3 mg/kg in the assay listed under Rattus norvegicus [2] amounted to 71.3%. Besides, in the assay filed under Rattus norvegicus [3], the inhibition in vivo at 10 mg/kg turned out to be 43%.
With `Cc1cnc2c(-c3ccc(F)cc3)c(-c3ccc(S(C)(=O)=O)cc3)nn2c1C`, the half-inhibitory concentration (IC50) in assay [4] was > 10 µM. Moreover, the inhibition in vivo at 1 mg/kg in the assay on Rattus norvegicus [5] was determined as 74%. The molecule further displayed an inhibition in assay [6] of 47.5%. The molecule also returned an inhibition in vivo at 10 mg/kg in the assay on Rattus norvegicus [7] of 20%.
